# Measured values taken from PubChem BioAssay AID1885 (Broad Institute, 2009).
# The campaign covered roughly 300,000 compounds. About 4,400 (1.5%) were called active.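 The calls were made as follows: active = mean inhibition across valid replicates above about 55% (limit read from the data); inconclusive = mean below that limit but half or more replicates reach it; inactive = mean below it, under half of replicates reach it.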 For the sample, actives were picked, then their nearest neighbours and some compounds at random.
# Assay: Trypanosoma cruzi replication blockers in host cells – luminescence, NIH3T3 host cells, primary screen (AID 1885);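 also: signal also drops with host cell toxicity which is not excluded here; 0% = plate median of DMSO wells and 100% = zero luminescence signal; higher percent means less beta-gal luminescence so fewer parasites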
# Conditions: T. cruzi beta-gal in NIH3T3, luminescence, 90 h; active compounds read high; concentration not given here
# Method in brief: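 System: NIH/3T3 fibroblasts plus reporter T. cruzi. Medium: DMEM plus 2% FBS. Probe or stimulus: 5000 reporter trypomastigotes per well. Compound: single 50 nL compound addition per well in DMSO. Incubation: co-culture of at least 90 h after 3 h attachment. Detection: GalScreen β-gal luminescence, detergent lysis, 60 min. Evaluation: parasite load inhibition, %.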
row,Compound,inhibition
1,CCN(CC(=O)Nc1cc(Cl)ccc1C)C(=O)CN1C(=O)NC2(CCCC2)C1=O,2.7% (inactive)
2,CCN(CC)CCN(C(=O)c1cccc([N+](=O)[O-])c1)c1nc2ccc(OC)cc2s1,55.5% (active)
3,CCOC(=O)N1CCN(S(=O)(=O)c2ccc(-n3cnnn3)cc2)CC1,0.644% (inactive)
4,CCN(CC(=O)NCc1cccs1)S(=O)(=O)c1ccc(NC(C)=O)cc1,-2.26% (inactive)
5,Clc1ccc(Nc2nc(-c3cccs3)cs2)nc1,42.7% (inactive)
6,CC(=O)c1ccc(NC(=O)c2sc3nc4n(c(=O)c3c2C)CCCCC4)cc1,-12.8% (inactive)
7,O=C(NCC1CCN(Cc2ccccc2Cl)CC1)Nc1cccc(Cl)c1,49.4% (inactive)
8,COc1cccc(OC)c1C(=O)Nc1sc2c(c1C(N)=O)CCCC2,9.96% (inactive)
9,CC(NC(=O)c1cc2cc(Cl)ccc2oc1=N)c1ccccc1 (configuration not stated),-3.32% (inactive)
10,Cc1ccccc1N1CCN(CCCOc2ccc3c(C)cc(=O)oc3c2)CC1,60% (active)
11,O=C(NC(Cc1ccccc1)C(=O)N1CCCC(C(F)(F)F)C1)c1ccccc1 (configuration not stated),-16.5% (inactive)
12,Cn1c(CCc2ccccc2)nnc1SCC(N)=O,-8.67% (inactive)
13,COc1cc(NC(=O)CCNC(=O)Cn2ccc3ccccc3c2=O)cc(OC)c1OC,-1.49% (inactive)
14,O=S(=O)(Nc1cccc(-c2ccc(N3CCOCC3)nn2)c1)c1ccc(Cl)c(Cl)c1,-4.53% (inactive)
15,COc1cccc(C(=O)NCCS(=O)(=O)NCC2CCCO2)c1 (configuration not stated),-7.57% (inactive)
16,CC(C)(C)NC(=O)Cn1cnc([N+](=O)[O-])n1,50.4% (inactive)
17,CN1CCC(=NNC(=O)c2ccc(N(Cc3ccc(Cl)cc3)S(C)(=O)=O)cc2)CC1,8.52% (inactive)
18,COc1ccc(C2CC(c3ccccc3)=NN2C(=O)CSc2nccc(=O)[nH]2)cc1 (configuration not stated),-0.127% (inactive)
19,N#C/C(=C\c1ccccc1C(F)(F)F)C(=O)Nc1ccccc1F,-1.24% (inactive)
20,Cc1cccc(C(=O)NCCCN(C)CCCNC(=O)c2cccc(C)c2)c1,66.4% (active)
21,NC(N)=Nc1nc(-c2ccccc2)c2cc(Cl)ccc2n1,65.4% (active)
22,CC(=O)N1CCN(CC(C)(C)NS(=O)(=O)c2ccc(C)cc2)CC1,11.8% (inactive)
23,Cc1ccc2nc(SCC(=O)N3CC(C)OC(C)C3)nc(=O)n2c1 (configuration not stated),-6.75% (inactive)
24,Oc1ccc(/C=N/NC2=NCCCCC2)c(O)c1,-40.4% (inactive)
25,CC(C)(C)n1cnnc1Sc1ccc([N+](=O)[O-])cn1,-5.35% (inactive)
26,O=C(OCC(=O)N1CCCC1=O)c1cc(S(=O)(=O)N2CCOCC2)ccc1Cl,-8.41% (inactive)

row,Compound,inhibition
1,CCN(CC)c1ccc(S(=O)(=O)N2CCCCC2)cc1NC(=O)C1=COCCO1,61% (active)
2,COc1cc2c(cc1OC)C(C(=O)NCc1ccco1)C1c3ccccc3CCN1C2=O (configuration not stated),7.27% (inactive)
3,COc1ccc2c(CC(=O)OCC(=O)Nc3ccccc3[N+](=O)[O-])coc2c1,16.9% (inactive)
4,Cc1oc(C)c(C(=O)NCCCC(=O)O)c1C(=O)NCCCC(=O)O,-21.2% (inactive)
5,COc1ccc(CCNC(=O)CN2C(=O)COc3ccc(S(=O)(=O)N4CCCC4)cc32)cc1OC,-4.6% (inactive)
6,COc1cccc(Cn2cc(/C=N/NC(=O)c3cc(O)cc(O)c3)c3ccccc32)c1,-8.85% (inactive)
7,COc1ccc(CCNC(=O)COC(=O)/C=C/c2cccs2)cc1OC,-3.17% (inactive)
8,CNC(=S)N/N=C/c1ccc(N2CCOCC2)s1,57.6% (active)
9,O=C(O)c1ccccc1CSc1nc2ccccc2s1,-11.7% (inactive)
10,COc1ccc(NC(=O)CN(C)C(=O)c2ccc(NC3CC3)c([N+](=O)[O-])c2)cc1,-6.67% (inactive)
11,O=C1[C@H]2[C@@H](c3ccc(F)cc3)N3C(=O)N(c4ccc(C(F)(F)F)cc4)C(=O)[C@@]3(Cc3ccccc3)[C@H]2C(=O)N1C1CCCCC1,36.5% (inactive)
12,Cc1cc2nc3n(c2cc1C)CC1CC(C(=O)NCCC(C)C)N(C)C31 (configuration not stated),-2.62% (inactive)
13,CC(C)c1nc(N2CCOCC2)c(C#N)c2c1COC(C)(C)C2,12.5% (inactive)
14,O=C(NNS(=O)(=O)c1ccc([N+](=O)[O-])cc1)C1CCCCC1,-10.2% (inactive)
15,CCC(=O)Nc1nc2ccccc2n1Cc1ccccc1C,45.5% (inactive)
16,COc1ccc(-c2c(NC(=O)c3ccco3)oc3ccc(Cl)cc3c2=O)cc1,-16.1% (inactive)
17,C=CC1=C(C(=O)O)N2C(=O)[C@@H](NC(=O)/C(=N/OCC(=O)O)c3csc(N)n3)[C@H]2SC1,-7.4% (inactive)
18,CCn1c(=O)c([N+](=O)[O-])c(NCc2ccc3c(c2)OCO3)c2ccccc21,24.6% (inactive)
19,CC1(C)CC(=O)c2c(n(S(=O)(=O)c3ccccc3)c3ccc(NS(=O)(=O)c4ccccc4)cc23)C1,63.5% (active)
20,CCN(CC)C(=O)CSC1c2ccccc2C(=O)N1c1ccccc1 (configuration not stated),-17.2% (inactive)
21,CC(=O)c1ccc(S(=O)(=O)NC2CC(=O)N(c3ccc4c(c3)OCCO4)C2)cc1 (configuration not stated),0.0508% (inactive)
22,CCN(CC)CCCSc1nc2ccccc2s1,69.6% (active)
23,Oc1ccc(/C=N/Nc2nc(-c3ccccc3F)nc3ccccc23)c(O)c1,-4.73% (inactive)
24,COc1c(C)c2c(c(O)c1C/C=C(\C)CCC(=O)O)C(=O)OC2,62.2% (active)
25,CN1CCN(c2ccc(S(=O)(=O)Nc3ccccc3)cc2[N+](=O)[O-])CC1,18.5% (inactive)
26,O=C(NCCNc1ccc([N+](=O)[O-])cc1)c1cccc2c(Br)cccc12,5.94% (inactive)
